From PubChem
Most compounds without a hit are left out; they make up all but 1.9% or so of the library.
Hck-Nef inh: inhibitors of Nef-activated human Hck kinase, primary screen, biochemical, Z-Lyte FRET, 384-well, Hck-YEEI; hit rate 0.68% among 220,000; inhibition, % at 20 µM; Recombinant Hck-YEEI plus Nef, Z-Lyte FRET kinase assay; AID 463187, 2010; Tyrosine-protein kinase HCK (Homo sapiens), P08631;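 active = Hck-Nef kinase inhibition above about 50%, limit read from the data; inactive = inhibition below that limit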
Target sequence (P08631 whole entry, looked up): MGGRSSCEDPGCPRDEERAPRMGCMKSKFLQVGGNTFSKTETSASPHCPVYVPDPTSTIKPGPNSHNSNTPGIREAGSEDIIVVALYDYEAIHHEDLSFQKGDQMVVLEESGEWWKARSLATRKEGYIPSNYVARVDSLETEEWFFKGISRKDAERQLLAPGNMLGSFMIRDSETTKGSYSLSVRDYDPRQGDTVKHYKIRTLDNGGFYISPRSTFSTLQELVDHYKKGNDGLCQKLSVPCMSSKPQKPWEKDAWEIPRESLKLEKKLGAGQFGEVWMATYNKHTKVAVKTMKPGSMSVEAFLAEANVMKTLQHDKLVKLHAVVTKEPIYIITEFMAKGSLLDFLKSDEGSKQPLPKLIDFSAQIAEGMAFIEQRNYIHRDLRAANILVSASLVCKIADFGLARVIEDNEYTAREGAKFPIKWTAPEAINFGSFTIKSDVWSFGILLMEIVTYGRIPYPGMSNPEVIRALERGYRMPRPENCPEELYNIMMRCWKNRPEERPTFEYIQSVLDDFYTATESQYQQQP
Runt-SMMHC FRET: inhibitors of RUNX1 Runt–CBFb-SMMHC binding, primary screen, biochemical, FRET, Cerulean-Runt, Venus-CBFb-SMMHC, uHTS. inhibition, % at 20 µM. hit rate 0.74% among 220,000. Cerulean-Runt/Venus-CBFb-SMMHC FRET ratio 530/480, 1 h. Runt-related transcription factor 1 (Homo sapiens) + Core-binding factor subunit beta …;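 active = mean inhibition across duplicate retests at 20 µM reaching about 50%, limit read from the data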;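 also: inhibitors lower the FRET ratio by blocking Runt binding to CBFb-SMMHC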
Runt-CBFb FRET: inhibitors of RUNX1 Runt–CBFb binding, primary screen, biochemical, FRET, Cerulean-Runt, Venus-CBFb, uHTS. Runt-related transcription factor 1 (Homo sapiens) + Core-binding factor subunit beta …. inhibition, % at 20 µM. hit rate 0.46% among 220,000. Cerulean-Runt/Venus-CBFb FRET ratio 530/480, 1 h. AID 1496, 2009;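 active = inhibition over about 50% at 20 µM in the single-dose screen, limit read from the data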
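test system = Cerulean-tagged RUNX1 Runt domain (FRET donor) fusion protein | reagent = Venus-CBFb binding partner, 100 nM | incubation = protein complex preformed 1 h, compound exposure 1 h, room temperature, dark | detection = FRET fluorescence | read-out basis = loss of energy transfer signal | controls = 5 µM unlabeled CBFb as full-inhibition high control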
RanGTP-Impb inh: inhibitors of RanGTP-importin-beta interaction, primary screen, biochemical, FRET, CFP-Ran, YFP-importin-beta, homogeneous; Ran GTPase (GTP-bound) - importin-beta complex; cell-free CFP-Ran/YFP-importin-beta FRET ratio; inhibition, % (no concentration beside the values); hit rate 1.1% among 300,000;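 active = more than half of the replicate wells show a fall in the fluorescence ratio signal beyond about 16%, limit read from the data, passing the limit was not always enough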
TbHK1 inh: Trypanosoma brucei hexokinase 1 inhibitors, primary screen, biochemical, G6PDH-coupled NADH absorbance, MLSCN library; hexokinase 1 [Trypanosoma brucei]; recombinant TbHK1, G6PDH-coupled NADH A340; inhibition, % at 10 µM; hit rate 0.11% among 220,000; AID 1430, 2008;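 active = inhibition of 50% or more in the single-dose primary screen; inactive = inhibition below 50%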
YIC counter: YIC intramolecular FRET probe signal interference, dose response, counter-screen for RanGTP-importin-beta inhibitor project, biochemical, fluorescence FRET; Purified YIC probe, intramolecular FRET ratio YFP/CFP; hit rate 40% among 1,000; IC50, µM; AID 435026, 2010; shares compounds with RanGTP-Impb inh;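 active = fitted half-maximal inhibitory concentration no more than tenfold above the top dose tested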
A number is an active result; i = inactive; ? = inconclusive; nt = no result shown.

SMILES	Hck-Nef inh	Runt-SMMHC FRET	Runt-CBFb FRET	RanGTP-Impb inh	TbHK1 inh	YIC counter
COc1ccccc1S(=O)Cc1ccc(C(=O)O)o1 (stereo not drawn)	i	i	nt	20.4	i	i
CC1(C)CCC(=O)C=C1Nc1ccc(F)c(Cl)c1	nt	nt	nt	26	nt	i
O=C1CCCN=C(Nc2ccc(F)c(Cl)c2)S1	i	i	i	i	i	nt
O=C(COC(=O)c1ccc(S(=O)(=O)C(F)F)cc1)Nc1cccnc1Cl	nt	nt	nt	i	nt	nt
CCCCn1c(N)c(N(CCOC)C(=O)COC(=O)CCOc2ccccc2C)c(=O)[nH]c1=O	nt	nt	nt	i	nt	nt
CC1CC(C)CN(C(=O)C(Cc2ccccc2)NC(=O)c2ccccc2)C1 (stereo not drawn)	nt	nt	nt	i	nt	nt
CC(C)CN(C(=O)C1CSC2(C)CCC(=O)N12)c1c(N)n(Cc2ccccc2)c(=O)[nH]c1=O (stereo not drawn)	nt	nt	nt	i	nt	nt
CCC(=O)Nc1ccc(N/C(N)=N/c2nc(C)cc(C)n2)cc1	i	i	i	17	i	i
CC(O)CNc1nc2ccccc2n1CC(=O)NC12CC3CC(CC(C3)C1)C2 (stereo not drawn)	i	i	i	22.1	i	i
O=C(NCCc1ccccc1F)c1ccc2c(c1)OCCO2	nt	nt	nt	i	nt	nt
N#CC1(NC(=O)COC(=O)Cn2[nH]c(=O)c3ccccc3c2=O)CCCCC1	nt	nt	nt	i	nt	nt
COc1ccc2c(C)c(C(=O)N3CC[C@@H](N4CCC(O)CC4)[C@H](O)C3)oc2c1	nt	nt	nt	16.0	nt	i
COCCN(C(=O)CSCc1ccccc1)c1c(N)n(Cc2ccccc2)c(=O)[nH]c1=O	nt	nt	nt	i	nt	nt
COc1cccc(N2CCN(C(=O)c3cccn4c(=O)c5c(C)c(C)sc5nc34)CC2)c1	i	i	nt	i	i	nt
COc1cc(OC)c(OC)cc1CCC(C)NCCC(c1ccccc1)c1ccccc1 (stereo not drawn)	nt	nt	nt	i	nt	nt
CC(C)CC(=O)Nc1ccc2c3c(cccc13)CC2	i	i	i	i	i	nt
COc1ccc(N2C(=O)N3[C@H](c4ccc(Br)cc4)[C@@H]4C(=O)N(C(C)(C)C)C(=O)[C@@H]4[C@]3(Cc3ccccc3)C2=O)cc1	nt	nt	nt	26.1	nt	i
Cc1cc(C)c2c(n1)nn1c(NCCCN(C)C)cc(C)nc21	i	63.8	i	30.2	i	26.7
CC(=O)Cc1nsc(NC(=O)c2ccc(-c3cccc(C(F)(F)F)c3)o2)n1	i	i	i	22	i	i
CCOC(=O)[C@H]1NN=C(C(=O)OC)[C@@H]1c1ccccc1	i	i	i	?	i	nt
Cc1cc(C(=O)O)ccc1-c1ccc(/C=C2\NC(=O)N(Cc3ccccc3Cl)C2=O)o1	i	67.5	i	22.2	i	0.908
Cc1nc(Nc2cnc(/C=C/c3cc(C(=O)Nc4cccc(C(F)(F)F)c4)ccc3C)cn2)cc(N2CCNCC2)n1	nt	nt	nt	41.2	nt	18.2
CN(C)c1oc(-c2cccs2)nc1C#N	i	i	i	24	i	i
O=S(=O)(NCc1ccccc1)c1ccc(NC(=S)NCc2ccco2)cc1	nt	nt	nt	i	nt	nt
CCOC(=O)c1cc(C(=O)NCc2ccc(Cl)cc2Cl)nn1C	i	i	i	i	i	nt
Oc1c(C(Nc2nc3ccccc3s2)c2ccco2)ccc2cccnc12 (stereo not drawn)	i	i	i	21.6	i	i
COC(=O)c1c(NC(NC(=O)c2ccccc2)(C(F)(F)F)C(F)(F)F)sc2c1CCN(C)C2	i	i	i	47.8	i	39.6
CCSc1nnc(-c2cc(Br)ccc2N=Cc2c(C)[nH]n(-c3ccccc3)c2=O)c(=O)[nH]1	i	i	i	18.3	i	i
CCN(CC)c1ccc2cc(-c3nnc(-c4ccc(Br)cc4)o3)c(=O)oc2c1	i	nt	nt	nt	i	nt
Cn1nnnc1SCC(=O)Nc1nn(-c2ccccc2)nc1C(N)=O	i	i	i	18	i	i
